In ChEMBL document CHEMBL3272138, “Prostaglandins and congeners. 16. Synthesis and bronchodilator activity of dl-11-doexy-3-thiaprostaglandins” (1977):

Legend:
[1] = system: Cavia porcellus; test: Bronchodilator activity in Hartley guinea pig assessed as inhibition of histamine-induced bronchoconstriction at 3.2 mg/kg, iv administered 2 mins post histamine challenge as 3 to 4 doses in 15 mins interval; type: functional
How it was run: (§1)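 Urethane (1.5 g/kg ip) anesthetized, gallamine-curarized, ventilated guinea pigs. Spasms were induced by 12-s iv jugular injections every 5 min to raise tracheal pressure 20–50 cm water: acetylcholine 40–150, histamine 5.6–22.5, or serotonin 7.5–30 μg/kg. The drug was given iv over 1 min, 2 min after three stable control spasms. Salts were given as such and esters in 10% aqueous ethanol. Spasm amplitude was expressed as percent variation vs control, with ≥4 animals per spasmogen.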

[2] = system: Cavia porcellus; test: Bronchodilator activity in Hartley guinea pig assessed as inhibition of serotonin-induced bronchoconstriction at 3.2 mg/kg, iv administered 2 mins post serotonin challenge as 3 to 4 doses in 15 mins interval; type: functional; how it was run: as §1
[3] = system: Cavia porcellus; test: Bronchodilator activity in Hartley guinea pig assessed as inhibition of acetylcholine-induced bronchoconstriction at 3.2 mg/kg, iv administered 2 mins post acetylcholine challenge as 3 to 4 doses in 15 mins interval; type: functional; how it was run: as §1
[4] = system: Cavia porcellus; test: Bronchodilator activity in iv dosed Hartley guinea pig assessed as inhibition of serotonin-induced bronchoconstriction administered 2 mins post serotonin challenge as 3 to 4 doses in 15 mins interval; type: functional
How it was run: (§2)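 Guinea pigs under urethane anesthesia, gallamine-paralyzed and artificially ventilated (60 strokes/min). Bronchospasm was evoked by iv acetylcholine (40–150), histamine (5.6–22.5) or serotonin (7.5–30 μg/kg), giving a 20–50 cm water rise in tracheal pressure, every 5 min. Three or four log-spaced iv doses (esters in 10% aqueous ethanol) were given at 15-min intervals, with ≥4 animals per spasmogen. ED50 (–50% variation of the first spasm) came from a semilog regression; if never reached, ED50 > maximal dose.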

[5] = system: Cavia porcellus; test: Bronchodilator activity in iv dosed Hartley guinea pig assessed as inhibition of acetylcholine-induced bronchoconstriction administered 2 mins post acetylcholine challenge as 3 to 4 doses in 15 mins interval; type: functional; conditions: for ED50: Cavia porcellus, Hartley, iv; how it was run: as §2
[6] = system: Cavia porcellus; test: Bronchodilator activity in iv dosed Hartley guinea pig assessed as inhibition of histamine-induced bronchoconstriction administered 2 mins post histamine challenge as 3 to 4 doses in 15 mins interval; type: functional; how it was run: as §2
[7] = system: Canis familiaris; test: Bronchodilatory activity in anesthetized dog assessed as inhibition of pilocarpine-induced bronchospasms compound administered through aerosol 15 mins post challenge measured up to 1 hr; type: functional; conditions: Canis lupus familiaris, inhaled or nasal
How it was run: (§3)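 In anesthetized dogs, a long-lasting bronchospasm was induced by pilocarpine, 400 µg/kg injection then 4 µg/kg/min perfusion, requiring an airway resistance increase of at least 200–300% over resting. After a 15-min control period, the compound was delivered by ultrasonic aerosol. Inhibition of bronchoconstriction was followed for the 1-h experiment.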

[8] = system: Canis familiaris; test: Bronchodilatory activity in anesthetized dog assessed as inhibition of pilocarpine-induced bronchospasms at 0.016 to 0.032 ug/kg administered through aerosol 15 mins post challenge measured up to 1 hr; type: functional, Canis lupus familiaris; how it was run: as §3
[9] = system: Canis familiaris; test: Bronchodilatory activity in anesthetized dog assessed as inhibition of pilocarpine-induced bronchospasms at 16 to 32 ug/kg administered through aerosol 15 mins post challenge measured up to 1 hr; type: functional, Canis lupus familiaris
How it was run: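 Anesthetized dogs receive a pilocarpine injection of 400 µg/kg, followed by a pilocarpine perfusion of 4 µg/kg/min, to produce a long-acting bronchospasm. Airway resistance must rise to at least 200-300% of the resting value. After a 15-min control period, compound is given by ultrasonic aerosol. Read-out is percent inhibition of the pilocarpine bronchoconstriction, followed over the 1 h experiment.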

SMILES	inhibition in vivo at 3.2 mg/kg [2] [%]	inhibition in vivo at 3.2 mg/kg [3] [%]	ED50 [4] [mg/kg]	ED50 [5] [mg/kg]	ED50 [6] [mg/kg]	other results
CCCCC(C)(C)[C@H](O)/C=C/C1CCC(=O)[C@@H]1CCCCCSCC(=O)O (mixture of isomers)	< 50	< 50	–	–	–	inhibition in vivo at 3.2 mg/kg [1]: < 50%
CCCCC[C@H](O)/C=C/C1CCC(=O)[C@@H]1CCCCSCC(=O)O (mixture of isomers)	–	–	0.00129	0.00514	0.00507	ED50 [7]: 0.0016 mg/kg
CCCCC[C@](C)(O)/C=C/C1CCC(=O)[C@@H]1CCCCCCC(=O)O (mixture of isomers)	–	–	0.00699	–	0.00424	MED50 [5]: 0.0032 mg/kg
CCCCC[C@H](O)/C=C/C1CCC(=O)[C@@H]1CCCSCC(=O)O (mixture of isomers)	< 50	< 50	–	–	–	inhibition in vivo at 3.2 mg/kg [1]: < 50%
CCCCC(C)(C)[C@H](O)/C=C/C1CCC(=O)[C@@H]1CCCCCCC(=O)O (mixture of isomers)	–	–	0.0259	0.0429	0.00417	–
CCCCCC(O)/C=C/C1C(O)CC(=O)C1CCCCCCC(=O)O (stereo unspecified)	–	–	–	–	–	inhibition (INH) [8]: 70%
CCCCC[C@](C)(O)/C=C/C1CCC(=O)[C@@H]1CCCCSCC(=O)O (mixture of isomers)	–	–	0.0054	0.0193	0.00185	–
CCCCC(C)(C)[C@H](O)/C=C/C1CCC(=O)[C@@H]1CCCCSCC(=O)O (mixture of isomers)	–	–	0.0523	0.604	0.0242	–
CCCCC[C@](C)(O)/C=C/C1CCC(=O)[C@@H]1CCCSCC(=O)O (mixture of isomers)	< 50	< 50	–	–	2.99	–
CCCCC[C@H](O)/C=C/C1CCC(=O)[C@@H]1CCCCCSCC(=O)O (mixture of isomers)	< 50	< 50	–	–	–	inhibition in vivo at 3.2 mg/kg [1]: < 50%
CCCCC[C@@H](O)/C=C/C1CCC(=O)[C@@H]1CCCCCSCC(=O)O (mixture of isomers)	< 50	< 50	–	–	–	inhibition in vivo at 3.2 mg/kg [1]: < 50%
CCCCC[C@@H](O)/C=C/C1CCC(=O)[C@@H]1CCCCSCC(=O)O (mixture of isomers)	–	–	0.0233	–	0.0113	MED50 [5]: 0.2 mg/kg
CCCCC[C@H](O)/C=C/C1CCC(=O)C1CCCCCCC(=O)O (mixture of isomers)	–	–	0.000397	0.032	0.0034	–
CCCCC(C)(C)[C@@H](O)/C=C/C1CCC(=O)[C@@H]1CCCCSCC(=O)O (mixture of isomers)	–	–	0.032	–	0.324	–
CC(C)NC[C@H](O)c1ccc(O)c(O)c1 [LEVISOPRENALINE]	–	–	–	–	–	inhibition (INH) [9]: 80%
